Data published in ChEMBL document CHEMBL1789904, “Imaging of Plasmodium liver stages to drive next-generation antimalarial drug discovery” (Science, 2011).

System: Plasmodium yoelii
Assay: NOVARTIS: Antimalarial liver stage activity measured as reduction in Plasmodium yoelii schizont area in HepG2-A16-CD81 cells by immuno-fluorescence, and median schizont size at 10uM compound concentration
Type: functional, organism-based
Details: for IC50: Plasmodium yoelii, HepG2-A16-CD81
Method in brief: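 Host and parasite nuclei stained with Hoechst 33342, parasites with αPyHSP70 antibody; 25 images per well by high-content imaging; median parasite (schizont) area measured by automated image analysis, ~50 schizonts per experiment, two or more independent experiments.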

SMILES	IC50 [nM]	Schizont size [um]
COc1cncc(-c2cncc(-c3ccc(C)cc3)n2)c1	> 10000	–
COc1ccccc1-n1c(C=Cc2cc(Br)ccc2O)nc2ccccc2c1=O	4590	–
O=C(Nc1ccc(-c2nc3ccccc3[nH]2)cc1)c1ccc(-c2ccc(Cl)cc2)o1	6650	–
COc1cc(C(=O)Nc2ccc3nc4n(c(=O)c3c2)CCCCC4)cc(OC)c1OC	> 10000	–
CC(=O)Nc1cccc(-c2cncc(-c3ccc(C(=O)O)cc3)n2)c1	> 10000	–
Cc1nc2ccc(NC(=O)C3CC3)cc2c(=O)n1Cc1ccc(Cl)cc1	> 10000	–
CCCCCCN(C(=O)c1ccc(C(C)(C)C)cc1)C(CC)c1nc2ccccc2c(=O)n1-c1ccc(F)cc1 (stereo not given)	> 6910	–
COc1ccccc1CNC(=O)c1nn(-c2ccc(Cl)cc2)c(=O)c2ccccc12	> 10000	–
CC(C)(C)OC(=O)N1CCC(c2c(C(=O)Nc3cccc(C(F)(F)F)c3)cnn2-c2ccc(F)cc2F)CC1	3120	–
COc1cccc(-c2cncc(-c3cncc(OC)c3)n2)c1	> 10000	–
CCCc1nc2ccc(NC(=O)c3ccccc3F)cc2c(=O)n1Cc1ccc(-c2ccccc2)cc1	1730	–
CCCN(C(=O)Nc1c(C(C)C)cccc1C(C)C)C(CC)c1nc2ccccc2c(=O)n1-c1cccc(C)c1 (stereo not given)	6300	–
COc1cccc(OC)c1C(=O)Nn1c(-c2cccc(C)c2)nc2ccccc2c1=O	> 10000	–
CCCCCCN(C(=O)COc1ccccc1)C(CC)c1nc2ccccc2c(=O)n1-c1cccc(Cl)c1 (stereo not given)	> 10000	–
COc1ccc2cc3[n+](cc2c1OC)CCc1cc2c(cc1-3)OCO2.[Cl-] [BERBERINE CHLORIDE]	548	102.08
CC1(C)N=C(N)N=C(N)N1c1ccc(Cl)cc1.Cl [CHLORCYCLOGUANIL HYDROCHLORIDE]	2.56	33.09
C[C@@H]1C[C@@H]([C@H](O)CC2CC(=O)NC(=O)C2)C(=O)[C@@H](C)C1 [CYCLOHEXIMIDE]	78.1	14.61
Cc1cc(N)c2ccccc2[n+]1CCCCCCCCCC[n+]1c(C)cc(N)c2ccccc21.[Cl-].[Cl-] [DEQUALINIUM CHLORIDE]	566	40.29
CC[C@H]1CN2CCc3cc(OC)c(OC)cc3[C@@H]2C[C@@H]1C[C@H]1NCCc2cc(OC)c(OC)cc21 [EMETINE]	7.49	26.51
CCc1nc(N)nc(N)c1-c1ccc(Cl)cc1 [PYRIMETHAMINE]	2.15	37.58
CCN(CC)CCCC(C)Nc1c2ccc(Cl)cc2nc2ccc(OC)cc12 (stereo not given) [QUINACRINE]	166	26.3
O=C1c2ccccc2-n2c1nc1ccccc1c2=O [TRYPTANTHRIN]	225	89.55
